{
  "source": "ChEMBL document CHEMBL3425488",
  "about": "“Novel histone deacetylase inhibitors induce growth arrest, apoptosis, and differentiation in sarcoma cancer stem cells” (J Med Chem, 2015)",
  "key": {"A673 [1]": {"system": "A673", "assay": "Cytotoxicity against human A673 cells assessed as cell viability after 72 hrs by MTT assay", "assay_type": "functional, cell-based", "how_it_was_run": "(§1)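 Sarcosphere-derived CSC cultures exposed 72 h to concentrations from 100 μM down to 0.1 μM. Viability compared with DMSO-only treated cells. IC50 calculated by linear regression.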"}, "MG-63 [2]": {"system": "MG-63", "assay": "Antiproliferative activity against human MG63 cells after 24 to 72 hrs by […] dye exclusion assay", "assay_type": "functional, cell-based", "how_it_was_run": "(§2)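 Sarcosphere-derived CSCs, dissociated to single cells, plated at 50000/well in complete IMDM for adhesion. After 24 h, exposed to 0.5, 1 and 2 μM. Viable cells counted by dye exclusion at 24, 48 and 72 h. Growth inhibition is expressed relative to DMSO-treated controls. Three experiments in duplicate.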"}, "HOS [3]": {"system": "HOS", "assay": "Induction of apoptosis in HOS cells at 1 to 2 uM after 48 hrs by Hoechst 33258 staining-based fluorescence microscopic analysis", "assay_type": "functional, cell-based", "conditions": "Homo sapiens", "how_it_was_run": "(§3)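 Dissociated sarcospheres seeded on glass coverslips in complete IMDM and exposed to 0.5, 1 and 2 μM for 48 h; untreated cells as negative control. Fixed in methanol/acetic acid (3:1), then stained with 2.25 μg/mL Hoechst 33258 for 10 min at rt in the dark. Apoptotic-body nuclei counted over at least five fields (20× objective) and reported as percentage of cells.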"}, "A673 [4]": {"system": "A673", "assay": "Antiproliferative activity against human A673 cells after 24 to 72 hrs by […] dye exclusion assay", "assay_type": "functional, cell-based", "how_it_was_run": "as §2"}, "[5]": {"target": "T1, Protein deacetylase HDAC6 (Homo sapiens) (UniProt Q9UBN7)", "T1 sequence (whole entry)": "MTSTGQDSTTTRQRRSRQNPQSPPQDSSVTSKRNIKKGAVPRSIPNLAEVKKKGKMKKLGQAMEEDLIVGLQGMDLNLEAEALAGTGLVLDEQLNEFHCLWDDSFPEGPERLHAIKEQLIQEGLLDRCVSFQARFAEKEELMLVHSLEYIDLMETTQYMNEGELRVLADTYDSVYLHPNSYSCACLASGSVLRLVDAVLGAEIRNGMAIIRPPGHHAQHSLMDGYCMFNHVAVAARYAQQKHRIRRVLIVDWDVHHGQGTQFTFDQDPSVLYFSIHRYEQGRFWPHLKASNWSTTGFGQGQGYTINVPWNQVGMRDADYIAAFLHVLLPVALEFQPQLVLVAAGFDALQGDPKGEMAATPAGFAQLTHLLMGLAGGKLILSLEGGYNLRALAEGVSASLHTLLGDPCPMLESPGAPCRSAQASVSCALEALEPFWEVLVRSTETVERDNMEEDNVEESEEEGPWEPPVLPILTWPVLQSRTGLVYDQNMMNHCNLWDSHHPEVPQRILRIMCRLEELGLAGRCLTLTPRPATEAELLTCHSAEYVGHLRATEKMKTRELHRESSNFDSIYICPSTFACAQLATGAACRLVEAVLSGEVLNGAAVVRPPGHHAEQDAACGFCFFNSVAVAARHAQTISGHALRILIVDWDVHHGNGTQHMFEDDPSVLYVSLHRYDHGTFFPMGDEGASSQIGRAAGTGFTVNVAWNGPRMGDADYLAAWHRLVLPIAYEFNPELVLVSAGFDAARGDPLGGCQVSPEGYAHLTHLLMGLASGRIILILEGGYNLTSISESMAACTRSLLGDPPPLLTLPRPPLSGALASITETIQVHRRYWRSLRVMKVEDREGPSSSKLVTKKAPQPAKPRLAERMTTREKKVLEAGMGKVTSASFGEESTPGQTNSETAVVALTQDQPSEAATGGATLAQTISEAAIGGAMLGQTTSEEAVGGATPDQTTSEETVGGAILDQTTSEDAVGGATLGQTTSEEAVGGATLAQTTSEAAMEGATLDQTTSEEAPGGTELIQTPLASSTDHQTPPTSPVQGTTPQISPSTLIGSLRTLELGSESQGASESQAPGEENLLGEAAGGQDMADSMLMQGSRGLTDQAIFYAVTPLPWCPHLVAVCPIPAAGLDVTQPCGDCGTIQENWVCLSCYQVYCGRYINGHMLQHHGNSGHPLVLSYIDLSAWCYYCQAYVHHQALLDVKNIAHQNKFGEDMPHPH", "assay": "Inhibition of HDAC6 in human MG63 cells assessed as upregulation of acetyl-tubulin level at 0.5 to 2 uM after 24 hrs by Western blot analysis relative to control", "assay_type": "cell-based", "conditions": "MG-63", "how_it_was_run": "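MG-63 sarcosphere-derived CSCs treated 24 h with 0.5 and 2 μM. Acetyl-tubulin measured by Western blot with densitometry normalized to TBP and expressed as index versus negative control.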"}, "SK-ES1 [6]": {"system": "SK-ES1", "assay": "Antiproliferative activity against human SK-ES-1 cells after 24 to 72 hrs by […] dye exclusion assay", "assay_type": "functional, cell-based", "how_it_was_run": "as §2"}, "A204 [7]": {"system": "A204", "assay": "Cytotoxicity against human A204 cells assessed as cell viability after 72 hrs by MTT assay", "assay_type": "functional, cell-based", "how_it_was_run": "as §1"}, "A204 [8]": {"system": "A204", "assay": "Antiproliferative activity against human A204 cells after 24 to 72 hrs by […] dye exclusion assay", "assay_type": "functional, cell-based", "how_it_was_run": "as §2"}, "HOS [9]": {"system": "HOS", "assay": "Cytotoxicity against HOS cells assessed as cell viability after 72 hrs by MTT assay", "assay_type": "functional, cell-based", "conditions": "Homo sapiens", "how_it_was_run": "as §1"}, "A204 [10]": {"system": "A204", "assay": "Induction of apoptosis in human A204 cells at 1 to 2 uM after 48 hrs by Hoechst 33258 staining-based fluorescence microscopic analysis", "assay_type": "functional, cell-based", "how_it_was_run": "as §3"}, "MG-63 [11]": {"system": "MG-63", "assay": "Cytotoxicity against human MG63 cells assessed as cell viability after 72 hrs by MTT assay", "assay_type": "functional, cell-based", "how_it_was_run": "as §1"}, "MG-63 [12]": {"system": "MG-63", "assay": "Induction of apoptosis in human MG63 cells assessed as formation of apoptotic bodies after 48 hrs by Hoechst 33258 staining-based fluorescence microscopic analysis", "assay_type": "functional, cell-based", "how_it_was_run": "as §3"}, "A673 [13]": {"system": "A673", "assay": "Induction of apoptosis in human A673 cells at 1 to 2 uM after 48 hrs by Hoechst 33258 staining-based fluorescence microscopic analysis", "assay_type": "functional, cell-based", "how_it_was_run": "as §3"}, "HOS [14]": {"system": "HOS", "assay": "Antiproliferative activity against HOS cells after 24 to 72 hrs by […] dye exclusion assay", "assay_type": "functional, cell-based", "conditions": "Homo sapiens", "how_it_was_run": "as §2"}, "Histone deacetylase 5": {"target": "Histone deacetylase 5 (Homo sapiens, UniProt Q9UQL6)", "sequence (Q9UQL6 whole entry, canonical isoform)": "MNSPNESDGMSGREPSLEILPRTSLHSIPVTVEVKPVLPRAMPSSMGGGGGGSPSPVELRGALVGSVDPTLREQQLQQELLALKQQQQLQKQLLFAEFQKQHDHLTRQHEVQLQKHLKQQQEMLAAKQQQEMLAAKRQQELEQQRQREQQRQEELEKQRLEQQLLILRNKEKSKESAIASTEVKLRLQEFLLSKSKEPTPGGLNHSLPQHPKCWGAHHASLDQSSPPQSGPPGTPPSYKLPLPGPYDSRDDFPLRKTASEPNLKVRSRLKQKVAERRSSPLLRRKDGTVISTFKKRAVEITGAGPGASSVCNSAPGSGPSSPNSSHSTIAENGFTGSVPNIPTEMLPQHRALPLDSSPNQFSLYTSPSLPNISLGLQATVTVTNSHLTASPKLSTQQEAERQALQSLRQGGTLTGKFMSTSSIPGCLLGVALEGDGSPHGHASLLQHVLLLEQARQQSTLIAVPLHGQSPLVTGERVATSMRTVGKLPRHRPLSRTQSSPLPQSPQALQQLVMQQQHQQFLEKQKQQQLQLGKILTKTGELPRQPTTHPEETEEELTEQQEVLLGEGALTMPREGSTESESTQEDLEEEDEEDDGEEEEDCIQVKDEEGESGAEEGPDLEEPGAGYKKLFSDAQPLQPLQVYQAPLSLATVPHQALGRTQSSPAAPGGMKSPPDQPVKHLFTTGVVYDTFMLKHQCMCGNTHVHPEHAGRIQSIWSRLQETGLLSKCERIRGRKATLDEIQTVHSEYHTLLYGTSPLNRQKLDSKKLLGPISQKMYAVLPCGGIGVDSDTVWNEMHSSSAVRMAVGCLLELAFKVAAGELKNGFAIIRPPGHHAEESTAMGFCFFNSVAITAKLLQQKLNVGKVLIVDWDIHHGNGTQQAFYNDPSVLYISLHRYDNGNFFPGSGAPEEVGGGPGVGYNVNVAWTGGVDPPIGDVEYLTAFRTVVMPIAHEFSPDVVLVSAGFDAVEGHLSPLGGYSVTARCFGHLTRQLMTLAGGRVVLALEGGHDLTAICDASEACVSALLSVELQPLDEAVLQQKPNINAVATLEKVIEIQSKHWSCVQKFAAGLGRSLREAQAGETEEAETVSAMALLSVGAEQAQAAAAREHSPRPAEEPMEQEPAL", "assay": "Inhibition of recombinant HDAC5 (unknown origin) by homogeneous fluorescence release assay", "how_it_was_run": "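Recombinant HDAC isoform panel (HDAC1−11), tested in 10-dose IC50 mode with 3-fold serial dilution starting from 50 μM solutions.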"}, "MG-63 [15]": {"system": "MG-63", "assay": "Induction of apoptosis in human MG63 cells at 0.5 to 2 uM after 48 hrs by Alexa Fluor 488 Annexin V/propidium iodide staining-based flow cytometric analysis", "assay_type": "functional, cell-based"}, "Histone deacetylase 4": {"target": "Histone deacetylase 4 (Homo sapiens, UniProt P56524)", "sequence (P56524 whole entry, canonical isoform)": "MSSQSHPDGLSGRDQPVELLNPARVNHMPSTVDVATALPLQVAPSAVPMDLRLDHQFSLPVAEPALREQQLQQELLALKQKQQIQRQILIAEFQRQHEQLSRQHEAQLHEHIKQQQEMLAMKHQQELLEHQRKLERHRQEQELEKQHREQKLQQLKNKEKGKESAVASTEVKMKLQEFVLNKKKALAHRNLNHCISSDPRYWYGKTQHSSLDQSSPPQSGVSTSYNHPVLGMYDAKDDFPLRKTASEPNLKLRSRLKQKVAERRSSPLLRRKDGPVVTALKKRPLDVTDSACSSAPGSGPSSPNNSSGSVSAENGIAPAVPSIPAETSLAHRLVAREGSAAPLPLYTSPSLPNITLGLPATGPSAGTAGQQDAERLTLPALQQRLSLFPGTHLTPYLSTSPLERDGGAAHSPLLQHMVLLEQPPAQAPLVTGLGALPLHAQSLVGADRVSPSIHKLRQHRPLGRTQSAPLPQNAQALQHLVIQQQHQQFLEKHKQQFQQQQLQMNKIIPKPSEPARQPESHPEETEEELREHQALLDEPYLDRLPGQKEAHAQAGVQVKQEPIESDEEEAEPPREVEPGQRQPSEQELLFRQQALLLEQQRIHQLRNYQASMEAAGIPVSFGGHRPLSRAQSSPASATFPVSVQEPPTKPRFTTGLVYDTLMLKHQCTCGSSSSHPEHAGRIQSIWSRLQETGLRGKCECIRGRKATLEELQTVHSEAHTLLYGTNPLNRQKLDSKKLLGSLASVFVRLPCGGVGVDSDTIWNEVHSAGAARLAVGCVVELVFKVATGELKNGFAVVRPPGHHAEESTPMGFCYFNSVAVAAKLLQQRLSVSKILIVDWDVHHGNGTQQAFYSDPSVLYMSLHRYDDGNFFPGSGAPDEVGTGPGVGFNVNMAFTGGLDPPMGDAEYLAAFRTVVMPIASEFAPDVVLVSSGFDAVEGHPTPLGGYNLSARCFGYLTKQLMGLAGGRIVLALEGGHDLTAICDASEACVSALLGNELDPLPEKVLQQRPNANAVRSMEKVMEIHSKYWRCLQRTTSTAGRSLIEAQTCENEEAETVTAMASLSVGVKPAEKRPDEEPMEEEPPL", "assay": "Inhibition of recombinant HDAC4 (unknown origin) by homogeneous fluorescence release assay", "how_it_was_run": "(§4)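 Isoform enzyme assay run in 10-dose IC50 mode. Compounds were serially diluted 3-fold starting from 50 μM solutions.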"}, "RD [16]": {"system": "RD", "assay": "Induction of apoptosis in human RD cells at 1 to 2 uM after 48 hrs by Hoechst 33258 staining-based fluorescence microscopic analysis", "assay_type": "functional, cell-based", "how_it_was_run": "as §3"}, "RD [17]": {"system": "RD", "assay": "Cytotoxicity against human RD cells assessed as cell viability after 72 hrs by MTT assay", "assay_type": "functional, cell-based", "how_it_was_run": "as §1"}, "SK-ES1 [18]": {"system": "SK-ES1", "assay": "Induction of apoptosis in human SK-ES-1 cells at 1 to 2 uM after 48 hrs by Hoechst 33258 staining-based fluorescence microscopic analysis", "assay_type": "functional, cell-based", "how_it_was_run": "as §3"}, "Histone deacetylase 9": {"target": "Histone deacetylase 9 (Homo sapiens, UniProt Q9UKV0)", "sequence (Q9UKV0 whole entry)": "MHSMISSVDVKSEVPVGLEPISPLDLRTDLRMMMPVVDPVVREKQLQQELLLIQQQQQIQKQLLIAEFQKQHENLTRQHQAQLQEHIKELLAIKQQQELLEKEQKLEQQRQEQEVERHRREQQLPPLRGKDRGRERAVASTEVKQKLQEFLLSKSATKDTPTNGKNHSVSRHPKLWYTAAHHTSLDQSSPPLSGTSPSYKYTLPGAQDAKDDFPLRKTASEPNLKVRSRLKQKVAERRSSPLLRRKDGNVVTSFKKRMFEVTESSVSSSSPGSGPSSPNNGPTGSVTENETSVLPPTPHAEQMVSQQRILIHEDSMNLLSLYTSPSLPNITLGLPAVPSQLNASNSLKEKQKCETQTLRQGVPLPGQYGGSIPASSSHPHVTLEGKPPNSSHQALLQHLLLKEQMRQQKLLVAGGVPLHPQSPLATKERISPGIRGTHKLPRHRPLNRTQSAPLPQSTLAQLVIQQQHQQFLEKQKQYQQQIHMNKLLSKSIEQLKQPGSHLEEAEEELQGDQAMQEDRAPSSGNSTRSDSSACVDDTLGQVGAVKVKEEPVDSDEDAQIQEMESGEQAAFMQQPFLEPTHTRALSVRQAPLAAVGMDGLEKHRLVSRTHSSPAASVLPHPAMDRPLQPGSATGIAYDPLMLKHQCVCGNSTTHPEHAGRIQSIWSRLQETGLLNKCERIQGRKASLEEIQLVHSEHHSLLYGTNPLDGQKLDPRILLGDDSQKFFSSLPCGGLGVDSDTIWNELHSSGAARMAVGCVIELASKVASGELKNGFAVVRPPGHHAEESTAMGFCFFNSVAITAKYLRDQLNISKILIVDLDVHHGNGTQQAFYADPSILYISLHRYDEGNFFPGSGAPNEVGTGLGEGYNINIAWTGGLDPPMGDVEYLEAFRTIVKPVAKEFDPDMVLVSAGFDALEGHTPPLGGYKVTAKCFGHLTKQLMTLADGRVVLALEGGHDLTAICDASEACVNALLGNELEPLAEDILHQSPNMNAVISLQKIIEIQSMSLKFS", "assay": "Inhibition of recombinant HDAC9 (unknown origin) by homogeneous fluorescence release assay", "how_it_was_run": "as §4"}, "SK-ES1 [19]": {"system": "SK-ES1", "assay": "Cytotoxicity against human SK-ES-1 cells assessed as cell viability after 72 hrs by MTT assay", "assay_type": "functional, cell-based", "how_it_was_run": "as §1"}},
  "note": "pIC50: −log10 of the molar value. Active and inactive are the calls of the source. The calls are words filed in the database; no cut-off is given here.",
  "data": [
    {"smiles": "O=C(/C=C/c1ccc(NC(=O)C(Cc2ccccc2)c2ccccc2)cn1)NO", "note": "(centres undefined)", "values": [
      {"measurement": "Activity", "setting": "A673 [1]", "value": "Dose-dependent effect"},
      {"measurement": "Activity", "setting": "MG-63 [2]", "value": "Dose-dependent effect"},
      {"measurement": "Activity", "setting": "HOS [3]", "value": "Active"},
      {"measurement": "Activity", "setting": "A673 [4]", "value": "Dose-dependent effect"},
      {"measurement": "inhibition", "setting": "[5]", "value": "Active"},
      {"measurement": "Activity", "setting": "SK-ES1 [6]", "value": "Dose-dependent effect"},
      {"measurement": "Activity", "setting": "A204 [7]", "value": "Dose-dependent effect"},
      {"measurement": "Activity", "setting": "A204 [8]", "value": "Dose-dependent effect"},
      {"measurement": "Activity", "setting": "HOS [9]", "value": "Dose-dependent effect"},
      {"measurement": "Activity", "setting": "A204 [10]", "value": "inactive"},
      {"measurement": "Activity", "setting": "MG-63 [11]", "value": "Dose-dependent effect"},
      {"measurement": "Activity", "setting": "MG-63 [12]", "value": "Dose-dependent effect"},
      {"measurement": "Activity", "setting": "A673 [13]", "value": "Active"},
      {"measurement": "Activity", "setting": "HOS [14]", "value": "Dose-dependent effect"},
      {"measurement": "pIC50", "setting": "Histone deacetylase 5", "value": 5.03},
      {"measurement": "Activity", "setting": "MG-63 [15]", "value": "Active"},
      {"measurement": "pIC50", "setting": "Histone deacetylase 4", "value": 4.93},
      {"measurement": "Activity", "setting": "RD [16]", "value": "Active"},
      {"measurement": "Activity", "setting": "RD [17]", "value": "Dose-dependent effect"},
      {"measurement": "Activity", "setting": "SK-ES1 [18]", "value": "Active"},
      {"measurement": "pIC50", "setting": "Histone deacetylase 9", "value": 4.97},
      {"measurement": "Activity", "setting": "SK-ES1 [19]", "value": "Dose-dependent effect"}
    ]},
    {"smiles": "O=C(CCCCSc1nc(-c2ccc(-c3ccccc3)cc2)cc(=O)[nH]1)NO", "values": [
      {"measurement": "Activity", "setting": "A673 [1]", "value": "Dose-dependent effect"},
      {"measurement": "Activity", "setting": "MG-63 [2]", "value": "Dose-dependent effect"},
      {"measurement": "Activity", "setting": "HOS [3]", "value": "Active"},
      {"measurement": "Activity", "setting": "A673 [4]", "value": "Dose-dependent effect"},
      {"measurement": "inhibition", "setting": "[5]", "value": "Active"},
      {"measurement": "Activity", "setting": "SK-ES1 [6]", "value": "Dose-dependent effect"},
      {"measurement": "Activity", "setting": "A204 [7]", "value": "Dose-dependent effect"},
      {"measurement": "Activity", "setting": "A204 [8]", "value": "Dose-dependent effect"},
      {"measurement": "Activity", "setting": "HOS [9]", "value": "Dose-dependent effect"},
      {"measurement": "Activity", "setting": "A204 [10]", "value": "Active"},
      {"measurement": "Activity", "setting": "MG-63 [11]", "value": "Dose-dependent effect"},
      {"measurement": "Activity", "setting": "MG-63 [12]", "value": "Dose-dependent effect"},
      {"measurement": "Activity", "setting": "A673 [13]", "value": "Active"},
      {"measurement": "Activity", "setting": "HOS [14]", "value": "Dose-dependent effect"},
      {"measurement": "pIC50", "setting": "Histone deacetylase 5", "value": "< 4.30"},
      {"measurement": "Activity", "setting": "MG-63 [15]", "value": "Active"},
      {"measurement": "pIC50", "setting": "Histone deacetylase 4", "value": "< 4.30"},
      {"measurement": "Activity", "setting": "RD [16]", "value": "Active"},
      {"measurement": "Activity", "setting": "RD [17]", "value": "Dose-dependent effect"},
      {"measurement": "Activity", "setting": "SK-ES1 [18]", "value": "Active"},
      {"measurement": "pIC50", "setting": "Histone deacetylase 9", "value": "< 4.30"},
      {"measurement": "Activity", "setting": "SK-ES1 [19]", "value": "Dose-dependent effect"}
    ]}
  ]
}
